Measurements of several laboratories.
Lines come from different studies, so protocols differ.
Organism: Trypanosoma cruzi
Effect on: parasite growth

Structure (SMILES) | technique | cells | strain | time | setting | IC50 [µM]
O=C(N[C@@H](Cc1ccccc1)C(=O)c1ncc(-c2ccccc2)o1)[C@H](Cc1ccccc1)NC(=O)N1CCOCC1 |  |  | TULAHUEN |  | intracellular, amastigote | 29.1
O=C(Cn1ccnc1[N+](=O)[O-])NCc1ccccc1 |  |  | TULAHUEN |  | intracellular, amastigote | 1.2
O=C(N[C@@H](Cc1ccccc1)C(=O)c1noc(-c2ccccc2)n1)[C@H](Cc1ccccc1)NC(=O)N1CCOCC1 |  |  | TULAHUEN |  | intracellular, amastigote | 27.7
FC(F)(F)c1ccccc1-c1nc(N2CCC(c3ccccn3)C2)c2ccccc2n1 (stereo not shown) | imaging | U2OS |  |  | intracellular, amastigote | 7.43
O=C(N[C@@H](Cc1ccccc1)C(=O)c1ncc(-c2ccccc2)s1)[C@H](Cc1ccccc1)NC(=O)N1CCOCC1 |  |  | TULAHUEN |  | intracellular, amastigote | 19.8
O=C(Cn1ccnc1[N+](=O)[O-])NCc1ccccc1 |  | NIH3T3 | TULAHUEN | 96 h | intracellular, amastigote | 1.12
C[Si](C)(C)c1cc(C(=O)[C@H](Cc2ccccc2)NC(=O)[C@H](Cc2ccccc2)NC(=O)N2CCOCC2)no1 (single isomer, unassigned) |  |  | TULAHUEN |  | intracellular, amastigote | > 64
COc1ccc(Nc2nc(-c3cccnc3)nc3ccccc23)cc1 | imaging | U2OS |  |  | intracellular, amastigote | 6.33
O=C(Cn1ccnc1[N+](=O)[O-])NCc1ccccc1 |  | L929 | TULAHUEN | 7 days | intracellular, amastigote | 3.84
O=C(Nc1ccc2c(c1)B(O)OC2)Nc1ccc(F)c(C(F)(F)F)c1 |  |  | TULAHUEN |  | intracellular, amastigote | 6.6
Oc1cccc(-c2nc(N3CCC(c4ccccn4)C3)c3ccccc3n2)c1 (stereo not shown) | imaging | U2OS |  |  | intracellular, amastigote | 4.22
C=C1CC[C@H]2C(C)=CC[C@H]3C(=C)C(=O)O[C@@H]3[C@@H]12 |  |  |  | 72 h | epimastigote | 1.9
c1ccc(CN2CCN(c3nc(-c4ccccn4)nc4ccccc34)CC2)cc1 | imaging | U2OS |  |  | intracellular, amastigote | 3
O=C(N[C@@H](Cc1ccccc1)C(=O)c1cc(-c2ccccc2)on1)[C@H](Cc1ccccc1)NC(=O)N1CCOCC1 (single isomer, unassigned) |  |  | TULAHUEN |  | intracellular, amastigote | > 64
CC1CS(=O)(=O)CCN1/N=C/c1ccc([N+](=O)[O-])o1 (stereo not shown) |  |  |  |  | epimastigote | 2.4
c1ccc(C2CCN(c3nc(-c4cnn5c4CCCC5)nc4ccccc34)C2)nc1 (stereo not shown) | imaging | U2OS |  |  | intracellular, amastigote | 4.31
